Reference: ChEMBL document CHEMBL3593164, “Rational Design and Synthesis of Thioridazine Analogues as Enhancers of the Antituberculosis Therapy” (J Med Chem, 2015)
≈ marks a conversion by molar mass, not a printed value. Calls of active or inactive are those of the source. The calls are words filed in the database; no cut-off is given here.

Columns and labels:
[1] = test system: Mycobacterium tuberculosis; assay: Antimycobacterial activity against Mycobacterium tuberculosis H37Rv infected in human monocyte-derived macrophages assessed as reduction of colony forming unit at 1.25 ug/ml after 3 weeks by broth microdilution method; assay type: functional, organism-based
Outline: (§1)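 Human monocyte-derived macrophages infected with M. tuberculosis H37Rv; each compound added at a concentration giving ≥90% macrophage viability over 3 days of treatment, alone or combined with INH or RIF at a non-antibiotic inhibitory concentration. The read-out was intracellular killing.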

[2] = test system: Mycobacterium tuberculosis; assay: Antimycobacterial activity against Mycobacterium tuberculosis H37Rv infected in human monocyte-derived macrophages assessed as reduction of colony forming unit at 0.078 ug/ml after 3 weeks by broth microdilution method; assay type: functional, organism-based; outline: as §1
[3] = test system: Mycobacterium tuberculosis; assay: Antimycobacterial activity against Mycobacterium tuberculosis H37Rv infected in human monocyte-derived macrophages assessed as reduction of colony forming unit at 16 ug/ml after 3 weeks by broth microdilution method; assay type: functional, organism-based; outline: as §1
[4] = test system: Mycobacterium tuberculosis; assay: Antimycobacterial activity against Mycobacterium tuberculosis H37Rv infected in human monocyte-derived macrophages assessed as reduction of colony forming unit at 16 ug/ml after 3 weeks by broth microdilution method in presence of 0.05 ug/ml of isoniazid; assay type: functional, organism-based; outline: as §1
[5] = test system: Mycolicibacterium smegmatis; assay: Antimycobacterial activity against Mycobacterium smegmatis MC2 155 after 3 days by broth microdilution method; assay type: functional; settings: str. MC2 155, 72 h
Outline: (§2)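 Growth inhibition of M. smegmatis mc²155 (ATCC700084) or M. tuberculosis H37Rv (ATCC27294) determined by broth microdilution; MIC in µg/mL. Where no exact MIC was reachable, the highest concentration technically testable is reported as a lower bound.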

[6] = test system: Mycolicibacterium smegmatis MC2 155
[7] = test system: Mycobacterium tuberculosis; assay: Antimycobacterial activity against Mycobacterium tuberculosis H37Rv infected in human monocyte-derived macrophages assessed as reduction of colony forming unit at 1.25 ug/ml after 3 weeks by broth microdilution method in presence of 0.5 ug/ml of rifampin; assay type: functional, organism-based; outline: as §1
[8] = test system: Mycobacterium tuberculosis; assay: Antimycobacterial activity against Mycobacterium tuberculosis H37Rv infected in human monocyte-derived macrophages assessed as reduction of colony forming unit at 0.078 ug/ml after 3 weeks by broth microdilution method in presence of 0.5 ug/ml of rifampin; assay type: functional, organism-based; outline: as §1
[9] = test system: Mycobacterium tuberculosis; assay: Antimycobacterial activity against Mycobacterium tuberculosis H37Rv infected in human monocyte-derived macrophages assessed as reduction of colony forming unit at 16 ug/ml after 3 weeks by broth microdilution method in presence of 0.5 ug/ml of rifampin; assay type: functional, organism-based; outline: as §1
[10] = test system: Mycobacterium tuberculosis; assay: Antimycobacterial activity against Mycobacterium tuberculosis H37Rv after 3 days by broth microdilution method; assay type: functional; settings: 72 h; outline: as §2
[11] = test system: Mycobacterium tuberculosis; assay: Antimycobacterial activity against Mycobacterium tuberculosis H37Rv infected in human monocyte-derived macrophages assessed as reduction of colony forming unit at 1.25 ug/ml after 3 weeks by broth microdilution method in presence of 0.05 ug/ml of isoniazid; assay type: functional, organism-based; outline: as §1
PBMC = assay: Cytotoxicity against human PBMC assessed as cell viability after 3 days by AlamarBlue assay; assay type: cell-based; settings: 72 h
[12] = test system: Mycobacterium tuberculosis; assay: Antimycobacterial activity against Mycobacterium tuberculosis H37Rv infected in human monocyte-derived macrophages assessed as reduction of colony forming unit at 40 ug/ml after 3 weeks by broth microdilution method in presence of 0.05 ug/ml of isoniazid; assay type: functional, organism-based; outline: as §1
[13] = test system: Mycobacterium tuberculosis; assay: Antimycobacterial activity against Mycobacterium tuberculosis H37Rv infected in human monocyte-derived macrophages assessed as reduction of colony forming unit at 0.078 ug/ml after 3 weeks by broth microdilution method in presence of 0.05 ug/ml of isoniazid; assay type: functional, organism-based; outline: as §1
[14] = test system: Mycobacterium tuberculosis; assay: Antimycobacterial activity against Mycobacterium tuberculosis H37Rv infected in human monocyte-derived macrophages assessed as reduction of colony forming unit at 40 ug/ml after 3 weeks by broth microdilution method in presence of 0.5 ug/ml of rifampin; assay type: functional, organism-based; outline: as §1
[15] = test system: Mycobacterium tuberculosis; assay: Antimycobacterial activity against Mycobacterium tuberculosis H37Rv infected in human monocyte-derived macrophages assessed as reduction of colony forming unit at 40 ug/ml after 3 weeks by broth microdilution method; assay type: functional, organism-based; outline: as §1
[16] = Ratio of thioridazine IC50 to compound IC50 for human PBMC; assay type: ADME, cell-based; settings: PBMC (peripheral blood mononuclear cells), read-out: Ratio IC50

Compound | Activity [1] | Activity [2] | Activity [3] | Activity [4] | MIC [5] [µg/mL] | RFU [6] | Activity [7] | Activity [8] | Activity [9] | MIC [10] [µg/mL] | Activity [11] | IC50 (PBMC) [µM] | Activity [12] | Activity [13] | Activity [14] | Activity [15] | selectivity ratio [16]
CN1CCCCC1CCn1cnc2ccccc21 (racemic) | Active | Active | Active | Active | > 256 | 15.3 | Active | Active | Active | > 256 | Active | 702 | Active | Active | Active | Active | –
Cc1c(Cc2ccccc2)c(=O)n2c3ccccc3n(CCC3CCCCN3C)c2c1C#N (racemic) | – | – | – | – | > 64 | 0.66 | – | – | – | – | – | – | – | – | – | – | –
c1ccc(CCn2c3ccccc3c3ccccc32)nc1 | – | – | – | – | > 64 | -0.17 | – | – | – | – | – | – | – | – | – | – | –
CN1CCCCC1CCN(c1ccccc1)c1ccccc1 (racemic) | – | – | – | – | > 64 | 0.61 | – | – | – | – | – | – | – | – | – | – | –
CN1CCCCC1CCn1c(C(=O)NC23CC4CC(CC(C4)C2)C3)cc2cc(Cl)ccc21 (mixture of isomers) | – | – | – | – | > 256 | 0.17 | – | – | – | – | – | – | – | – | – | – | –
CN1CCCCC1CCN1CCCC1 (racemic) | – | – | – | – | > 256 | 0.39 | – | – | – | – | – | – | – | – | – | – | –
CN1CCCCC1CCn1c2ccccc2c2ccccc21 (racemic) | Active | Active | Active | Active | 256 (≈ 875 µM) | 0.95 | Active | Active | Active | 128 (≈ 438 µM) | Active | 30 | Active | Active | Active | Active | 2
c1ccc2c(c1)c1ccccc1n2CCN1CCCCC1 | – | – | – | – | > 256 | 0.08 | – | – | – | – | – | – | – | – | – | – | –
COc1ccc(N(CCC2CCCCN2C)C(C)C)cc1OC (racemic) | Active | Active | Active | Active | > 256 | 1.17 | Active | Active | Active | > 256 | Active | 265 | Active | Active | Active | Active | –
CN1CCCCC1CCn1c2ccccc2c(=O)c2ccccc21 (configuration not stated) | – | – | – | – | 64 (≈ 200 µM) | 0.94 | – | – | – | – | – | 2.37 | – | – | – | – | –
COc1ccc(CCN(C)CCCC(C#N)(c2ccc(OC)c(OC)c2)C(C)C)cc1OC (configuration not stated) [VERAPAMIL] | – | – | – | – | 800 (≈ 1760 µM) | – | – | – | – | 512 (≈ 1130 µM) | – | 117 | – | – | – | – | –
COc1ccc(C(C#N)(CCC2CCCCN2C)C(C)C)cc1OC (mixture of isomers) | – | – | – | – | > 256 | 0.72 | – | – | – | – | – | – | – | – | – | – | –
COc1ccc(N(CCC2CCCCN2C)c2ccccc2)cc1OC (racemic) | – | – | – | – | 256 (≈ 722 µM) | 0.76 | – | – | – | – | – | – | – | – | – | – | –
CSc1ccc2c(c1)N(CCC1CCCCN1C)c1ccccc1S2 (configuration not stated) [THIORIDAZINE] | – | – | – | – | 30 (≈ 81 µM) | 0.82 | – | – | – | 15 (≈ 40.5 µM) | – | 13.8 | – | – | – | – | –
CN1CCCCC1CCn1ccc2ccc(Br)cc21 (racemic) | Active | Active | Active | Active | 64 (≈ 199 µM) | 0.81 | Active | Active | Active | > 256 | Active | 32.5 | Active | Active | Active | Active | 2
